# Assay results gathered from unrelated publications.
# Compare with care: the assays were run in different laboratories.
# Target: Serine/threonine-protein kinase WNK3 (WNK3, Homo sapiens, UniProt Q9BYP7)
SMILES,read-out,technique,tested at,remaining binding [%]
CCC(=O)N[C@H]1CC[C@@H](C(=O)N(C)c2ccc(-c3nc4ccccc4o3)cc2)C1,cell-free assay,competition with immobilised ligand,1 µM,92
Cc1cnc(Nc2ccc(C(=O)N3CCC(N4CCCC4)CC3)cc2)nc1-c1cc2ccccc2s1,binding,competition with immobilised ligand,1 µM,100
CCN1CCN(Cc2ccc(C(=O)Nc3ccc(C)c(Oc4ccc5c(c4)CC(=O)N5)c3)cc2C(F)(F)F)CC1,binding,competition with immobilised ligand,1 µM,100
Cc1c[nH]c2nccc(Oc3c(F)cc(Nc4cc(Cl)nc(N)n4)cc3F)c12,cell-free assay,competition with immobilised ligand,0.1 µM,90
c1cnn2ncc(-c3ccnc(N4CCC45COC5)n3)c2c1,binding,,1 µM,68
COc1cnc(Nc2cccc(S(N)(=O)=O)c2)nc1N1CCN(c2ccccc2)CC1,binding,competition with immobilised ligand,1 µM,97
O=C(NCCCN1CCOCC1)c1ccc(Nc2ncc(Cl)c(-c3ccc(Cl)s3)n2)cc1,binding,competition with immobilised ligand,1 µM,100
N[C@H]1CCN(c2nccc(-c3cnn4ncccc34)n2)C1,binding,,1 µM,90
COc1ccc2c(c1)O[C@@H](c1ccc(OC)c(OC)c1)C[C@H]2NC(=O)C1(c2ccc3c(c2)OC(F)(F)O3)CC1,cell-free assay,competition with immobilised ligand,1 µM,100
COc1ccnn2ncc(-c3ccnc(N(C)C)n3)c12,binding,,1 µM,92
CN([C@@H]1CCc2c(CC(=O)O)c3cc(S(C)(=O)=O)ccc3n2C1)S(=O)(=O)c1ccc(F)cc1,cell-free assay,competition with immobilised ligand,1 µM,83
C[C@@H](c1ccc(-n2cnc3c(N)ncnc32)cc1)N1CCc2nn(C)c(Cc3ccccc3)c2C1=O,binding,competition with immobilised ligand,0.1 µM,100
COc1cnc(Nc2cccc(S(N)(=O)=O)c2)nc1N1CCN(c2ccccc2)C(=O)C1,binding,competition with immobilised ligand,1 µM,97
Cn1nc(C(F)(F)F)cc1-c1cnc(N2CCc3cc(S(=O)(=O)Nc4c(F)cc(Cl)cc4F)cc(N4CCCC4=O)c32)nc1,cell-free assay,competition with immobilised ligand,1 µM,97
CN(C)c1nccc(-c2cnc3ncccn23)n1,binding,,1 µM,67
O=C(c1ccc(Nc2ncc(Cl)c(-c3cc4ccccc4s3)n2)cc1)N1CCC(N2CCCC2)CC1,binding,competition with immobilised ligand,1 µM,100
CN(C)c1nccc(-c2cnn3ncccc23)n1,binding,,1 µM,100
CC1=C(C#N)[C@@H](c2ccc3[nH]nc(C)c3c2)C(C#N)=C(c2ccc(Cl)cc2)N1,cell-free assay,competition with immobilised ligand,1 µM,100
CN(C)c1ncc(F)c(-c2cnn3ncccc23)n1,binding,,1 µM,90
O=C(NCC1CCOCC1)c1n[nH]cc1NC(=O)c1c(F)cccc1F,binding,competition with immobilised ligand,1 µM,95
CC1CCCN1c1nccc(-c2cnn3ncccc23)n1 (stereo not shown),binding,,1 µM,100
c1cncc(-c2cccc(Nc3nccc(NC4CCCCC4)n3)c2)c1,binding,competition with immobilised ligand,10 µM,94
